Only some compounds are listed: those with a hit (about 2.9% of all), similar ones and a draw of the others.
SUMO Mot1 rescue – yeast Mot1-301 growth rescue at high temperature, primary screen, SUMOylation pathway inhibitor project, S. cerevisiae, ATP luminescence, 38.5C; AID 2716, 2010; growth rescue, % at 18.8 µM; 320,000 compounds, 1% hits; S. cerevisiae Mot1-301 growth rescue; percent above DMSO median, 100 means doubled;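 active means every valid replicate shows activation above 250% relative to neutral control wells; inactive means the rest, any valid replicate at or below 250%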;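 further: OY570 slx delta 5 strain wells were the positive control but not used for scaling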
IMP-1 inhibitor – IMP-1 metallo-beta-lactamase inhibitors, primary screen, biochemical, epi-absorbance readout, Pseudomonas aeruginosa enzyme; 290,000 compounds, 0.45% hits; inhibition, % at 5.6 µM; AID 1556, 2009; purified IMP-1, nitrocefin hydrolysis, epi-absorbance fluorescence; metallo-beta-lactamase IMP-1 (Pseudomonas aeruginosa);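 active means inhibition above the mean plus 3 SD of all compounds in the same screening run, cut at about 4.5% in these data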;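 further: 0% = IMP-1 with DMSO and 100% = DMSO wells lacking enzyme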
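assay system = purified recombinant IMP-1 metallo-beta-lactamase enzyme | schedule = 15 min preincubation plus 25 min reaction at 25 °C | signal = Epi-absorbance fluorescence, 480 nm excitation, 530 nm emission | read-out basis = percent inhibition from optical density relative to buffer-blank wells | controls = IMP-1 with DMSO as 0%, enzyme-free DMSO as 100%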
VIM-2 inh – VIM-2 metallo-beta-lactamase inhibitors, primary screen, biochemical, epi-absorbance readout, Pseudomonas aeruginosa enzyme. purified VIM-2, nitrocefin hydrolysis, epi-absorbance fluorescence. inhibition, % at 5.6 µM. 290,000 compounds, 0.89% hits;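 active means inhibition above the mean of all tested compounds plus 3 SD, cutoff set per screening run, cut at about 7.5% in these data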;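 further: red hydrolysis product quenches plate fluorescence so inhibitors raise well fluorescence; 0% = enzyme with DMSO and 100% = DMSO without enzyme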
DNA FID counter – compounds displacing fluorescent DNA intercalator, primary screen, artefact control for HCV NS3 helicase inhibitor project, biochemical, FID fluorescence | 290,000 compounds, 0.17% hits | AID 1845, 2009 | inhibition, % at 7.9 µM | DNA fluorescent intercalator displacement; in the data active means inhibition above about 37%;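 further: 0% = vehicle and 100% = reference compound; higher means more ethidium bromide displaced from hairpin DNA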
SUMO HTRF inh – inhibitors of in vitro SUMOylation cascade, primary screen, biochemical, HTRF, uHTS; inhibition, % at 35 µM; SUMO-conjugating enzyme UBC9 (Homo sapiens), P63279; HTRF SUMOylation assay, SAE1/SAE2 + UBC9; AID 2006, 2009; 290,000 compounds, 0.36% hits; in the data active means inhibition above about 50%, passing the limit was not always enough
Target sequence (P63279 whole entry, looked up): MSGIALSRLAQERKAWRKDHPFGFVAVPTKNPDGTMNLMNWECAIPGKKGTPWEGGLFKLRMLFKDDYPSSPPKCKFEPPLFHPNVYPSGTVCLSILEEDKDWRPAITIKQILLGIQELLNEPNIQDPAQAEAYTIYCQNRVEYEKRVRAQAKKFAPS
NALP1 yeast inh – NALP1 inflammasome inhibitors in reconstituted yeast, colorimetric, S. cerevisiae, triplicate retest; S. cerevisiae NALP1/ASC/caspase-1 growth, X-gal OD620, 72 h; inhibition, % at 10 µM; 280,000 compounds, 0.61% hits; AID 2071, 2009; in the data active means inhibition mostly above about 24%, no sharp cut-off; inactive means mostly below about 32%
Starred values were filed as active, the others as inactive; / = no result shown; + = active, no number.

SMILES | SUMO Mot1 rescue | IMP-1 inhibitor | VIM-2 inh | DNA FID counter | SUMO HTRF inh | NALP1 yeast inh
O=C(/C=C/c1ccc(F)cc1)c1ccccc1Br | -37 | -2 | -1 | -8 | -2 | 55*
COc1ccc(/C=N/N(C)C2=NS(=O)(=O)c3ccccc32)cc1 | 7 | -2 | 1 | -6 | 22 | 19
O=C(/C=C/c1cccc([N+](=O)[O-])c1)N(c1ccccn1)c1ccccn1 | + | -3 | -2 | -3 | 22 | /
CN1CCN(C(=O)c2cc([N+](=O)[O-])ccc2Cl)CC1 | -18 | -3 | -1 | 0 | 15 | 9
O=C1/C(=C/c2ccco2)SC(=S)N1C1CCS(=O)(=O)C1 (stereo not drawn) | 13 | 3 | -3 | -18 | 61* | 22
COC(=O)c1ccc(C(=O)N2CCCC(Nc3ccc(F)c(F)c3)C2)cc1 (stereo not drawn) | 13 | -3 | -1 | -16 | 0 | -70
CCn1c(=O)c(C(=O)Nc2ccsc2C(=O)OC)c(O)c2ccccc21 | 783* | -3 | -3 | 1 | -21 | 9
CN1CCN(CCCNC(=O)Nc2ccc([N+](=O)[O-])cc2)CC1 | -2 | -4 | -3 | 6 | 5 | 26
CCOc1ccc(NCc2cccn2-c2nnc(N3CCC(C(=O)NCCCN4C(C)CCCC4C)CC3)s2)cc1 (stereo not drawn) | 5 | -1 | -1 | 41* | -6 | 18
CN(C(=O)CSc1ncccc1C(=O)O)c1ccccc1 | 2 | -2 | -1 | 4 | 16 | 6
Cc1oc(-c2ccccc2)nc1C(=O)N1CCN(c2ccc(F)cc2)CC1 | 582 | 0 | 1 | -17 | -11 | 24
Cc1nc2scc(C)n2c(=O)c1S(=O)(=O)NCc1ccccc1 | 5 | -1 | 1 | -2 | 18 | 19
COc1ccc(CN(C(=O)c2ccco2)c2ccc(C)c(C)c2)cc1 | 403* | -1 | 0 | -43 | 3 | 4
CC(C)c1cc(NCCOCCO)n2c(nc3ccccc32)c1C#N | 89 | -1 | 12* | -22 | 34 | 9
CCOC(=O)c1ccc(NC(=O)c2nc[nH]c2C(=O)N(C)Cc2ccccc2)cc1 | 12 | / | / | / | -18 | /
CCCCNC(=S)N(CCCN(C)C)Cc1cc2cc3c(cc2[nH]c1=O)OCO3 | -2 | -2 | 2 | 3 | 16 | 11
COc1cc(Nc2cc(C)nc3ncnn23)cc(OC)c1 | 5 | -3 | 5 | -5 | -2 | 23
C=C(Cl)COc1cc(C)cc2oc(=O)cc(CC)c12 | 329* | -1 | 4 | -10 | 21 | 2
N#C/C(=C\c1cn(Cc2ccc(F)cc2)c2ccccc12)C(=O)NCc1ccco1 | -2 | -2 | -1 | -12 | 51* | 10
CC(C)(C)c1ccc(NC(=O)c2ccccc2)c([N+](=O)[O-])c1 | -21 | 1 | 0 | -2 | 6 | 0
Nc1ncnc2oc(-c3ccco3)c(-c3ccco3)c12 | 7 | 1 | 0 | 2 | 78* | -6
COc1cc([N+](=O)[O-])ccc1N/C=C/C(=O)c1cccs1 | -10 | -1 | 0 | 0 | 23 | 2
C=CCn1c2ccccc2c2nnc(SCCN3CCOCC3)nc21 | -4 | -2 | 12* | -18 | 2 | 0
COCCN1Cc2cccc(C(=O)Nc3ccc(C)cc3)c2C1=O | -11 | -2 | -2 | -7 | 4 | 12
O=C(COc1cc2oc(=O)c3c(c2cc1Cl)CCC3)NCc1ccccn1 | 15 | 2 | 10* | -7 | 22 | 22
SMILES | SUMO Mot1 rescue | IMP-1 inhibitor | VIM-2 inh | DNA FID counter | SUMO HTRF inh | NALP1 yeast inh
CN(C)CCCNC(=S)N(CCO)Cc1cc2cc3c(cc2[nH]c1=O)OCO3 | 2 | -2 | -1 | 1 | 13 | 22
Cc1c(C)c2ccc(OC(C)C(=O)N3CC[C@@]4(O)CCCC[C@H]4C3)cc2oc1=O (stereo partly drawn) | 60 | -1 | 1 | -36 | 2 | 17
CCCc1nnc(SCC(=O)N2CCCCC2C)n1CCOC (stereo not drawn) | -12 | -1 | -2 | -6 | 1 | 24*
CCCN1CCN(CCCNC(=O)Cn2nc(-c3ccc(C)cc3)ccc2=O)CC1 | 11 | 6.3* | 0 | 11 | 14 | 34
CCCN1CCC(NCc2cn(C)nc2-c2ccc(Oc3ccccc3)cc2)CC1 | -7 | -1 | 2 | 39* | 6 | 14
COc1ccccc1/C=C/C(=O)OCc1nc2ccccc2c(=O)[nH]1 | 0 | -3 | -3 | -19 | 25 | 16*
O=C(Nc1nncs1)C12CC3CC(CC(Cl)(C3)C1)C2 | 9 | -2 | -1 | -11 | -11 | -5
CCC(=O)N(CCc1ccccc1)Cc1cc2cccc(C)c2[nH]c1=O | 9 | 0 | 0 | -42 | -10 | 10
Cc1ccc(C(=O)NCC(=O)OCC(=O)c2ccc3c(c2)OCCO3)cc1C | 197 | -6 | -2 | -21 | -8 | 4
COC(=O)c1ccc(Cn2cnc3cnccc32)cc1 | -5 | -1 | 3 | 1 | 7 | 8
O=C(Nc1ccc(C2=NCCN2)cc1)c1ccc(C(=O)Nc2ccc(C3=NCCN3)cc2)c(Cl)c1 | -22 | 0 | 0 | 37* | 14 | 33
Fc1ccc(-c2ccc(CNCc3ccccn3)o2)cc1 | 9 | -3 | 11* | 9 | 13 | 18
CCCc1cc(NCCCN2CCOCC2)n2c(nc3ccccc32)c1C#N | 189 | 0 | 8.0* | -2 | 32 | 1
O=S(=O)(c1ccc2c(c1)OCCO2)N1CCC(O)(c2ccc(Cl)cc2)CC1 | -13 | -4 | -1 | 0 | -12 | 35*
COc1cc(NC(=S)N2CCN(S(=O)(=O)c3ccc(C)cc3)CC2)cc(OC)c1 | 0 | -2 | -3 | -23 | -4 | 2
Cc1ccc(NC(=O)Cc2ccc(-c3ccccc3)cc2)nc1 | 444 | 12* | 0 | -23 | 3 | 12
CCC(NS(=O)(=O)c1ccc(C)cc1)C(=O)N1CCN(c2ccccn2)CC1 (stereo not drawn) | 24 | 4.5* | -2 | -17 | 9 | -4
Cc1ccc(NC(=O)Nn2cnnc2)cc1Cl | -11 | -3 | -2 | -5 | 44 | 12
S=c1nc[nH]c2c1sc1nc(N3CCOCC3)c3c(c12)CCCC3 | -17 | -1 | -1 | -9 | 33 | 23
